Test results as given in ChEMBL document CHEMBL2413060, “Synthesis, biological evaluation and molecular docking studies of some pyrimidine derivatives” (2013).

Key:
Format in all cases: functional
MDA-MB-468 [1] = assay: Cytotoxicity against human MDA-MB-468 cells
Method in brief: (§1)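 Five-dose in vitro screen on the full sixty human tumour cell line panel. Three response parameters derived per cell line: GI50, TGI and LC50, given in μM.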

T47D [2] = assay: Cytotoxicity against human T47D cells; method in brief: as §1
BT-549 [3] = assay: Cytotoxicity against human BT549 cells
Hs-578T [4] = assay: Cytotoxicity against human Hs578T cells
NCI/ADR-RES = assay: Cytotoxicity against human NCI/ADR-RES cells; method in brief: as §1
MCF7 [5] = assay: Cytotoxicity against human MCF7 cells; method in brief: as §1
TK-10 = assay: Cytotoxicity against human TK10 cells
Method in brief: (§2)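 Five-dose in vitro screen across the full sixty-cell human tumour line panel. Three response parameters were derived from the dose-response data: GI50, TGI and LC50, expressed in μM/l.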

OVCAR-5 = assay: Cytotoxicity against human OVCAR5 cells; method in brief: as §1
IGROV-1 [6] = assay: Cytotoxicity against human IGROV1 cells
SK-MEL-5 = assay: Cytotoxicity against human SK-MEL-5 cells; method in brief: as §1
SK-MEL-28 = assay: Cytotoxicity against human SK-MEL-28 cells; method in brief: as §1
Malme-3M [7] = assay: Cytotoxicity against human MALME-3M cells
LOX IMVI = assay: Cytotoxicity against human LOXIMVI cells
U-251 = assay: Cytotoxicity against human U251 cells; method in brief: as §2
SNB-75 [8] = assay: Cytotoxicity against human SNB75 cells; method in brief: as §1
SF-295 [9] = assay: Cytotoxicity against human SF295 cells; method in brief: as §1
SW-620 = assay: Cytotoxicity against human SW620 cells; method in brief: as §1
HCT-15 = assay: Cytotoxicity against human HCT15 cells
NCI-H522 = assay: Cytotoxicity against human NCI-H522 cells; method in brief: as §1
NCI-H322M = assay: Cytotoxicity against human NCI-H322M cells; method in brief: as §1
NCI-H460 = assay: Cytotoxicity against human NCI-H460 cells; method in brief: as §1
NCI-H226 = assay: Cytotoxicity against human NCI-H226 cells; method in brief: as §1
NCI-H23 = assay: Cytotoxicity against human NCI-H23 cells; method in brief: as §1
MOLT-4 = assay: Cytotoxicity against human MOLT4 cells; method in brief: as §1
RPMI-8226 = assay: Cytotoxicity against human RPMI8226 cells; method in brief: as §1
HL-60(TB) = assay: Cytotoxicity against human HL-60(TB) cells
Method in brief: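 Run in the sixty human tumour cell line panel. The primary screen reports percent growth of treated cells, expressed as percentage growth inhibition. Compounds meeting the threshold inhibition criteria go on to the full-panel 5-dose assay, which gives three response parameters (GI50, TGI, LC50) in μM.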

K562 = assay: Cytotoxicity against human K562 cells
T47D [10] = assay: Cytotoxicity against human T47D cells assessed as growth inhibition at 10 uM; conditions: read-out: GI
Method in brief: (§3)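 Single-dose screen on human tumour cell lines. Growth of treated cells is expressed as percent of untreated growth, plotted as a mean graph, and reported as percent growth inhibition.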

MDA-MB-468 [11] = assay: Cytotoxicity against human MDA-MB-468 cells assessed as growth inhibition at 10 uM; conditions: read-out: GI; method in brief: as §3
BT-549 [12] = assay: Cytotoxicity against human BT549 cells assessed as growth inhibition at 10 uM; conditions: read-out: GI
Hs-578T [13] = assay: Cytotoxicity against human Hs578T cells assessed as growth inhibition at 10 uM; conditions: read-out: GI
MCF7 [14] = assay: Cytotoxicity against human MCF7 cells assessed as growth inhibition at 10 uM; conditions: read-out: GI; method in brief: as §3
RXF 393 = assay: Cytotoxicity against human RXF393 cells assessed as growth inhibition at 10 uM; conditions: read-out: GI; method in brief: as §3
CAKI-1 = assay: Cytotoxicity against human Caki1 cells assessed as growth inhibition at 10 uM; conditions: read-out: GI
IGROV-1 [15] = assay: Cytotoxicity against human IGROV1 cells assessed as growth inhibition at 10 uM; conditions: read-out: GI
Malme-3M [16] = assay: Cytotoxicity against human MALME-3M cells assessed as growth inhibition at 10 uM; conditions: read-out: GI
SNB-75 [17] = assay: Cytotoxicity against human SNB75 cells assessed as growth inhibition at 10 uM; conditions: read-out: GI; method in brief: as §3
SF-295 [18] = assay: Cytotoxicity against human SF295 cells assessed as growth inhibition at 10 uM; conditions: read-out: GI; method in brief: as §3
HOP-92 = assay: Cytotoxicity against human HOP92 cells assessed as growth inhibition at 10 uM; conditions: read-out: GI
[19] = read-out: LC50 (the source's name)

## N#Cc1c(-c2ccccc2)nc(SCC2CO2)nc1N1CCOCC1 (stereo not drawn)
MDA-MB-468 [1]
  GI50: 4.82 µM
  TGI: > 100 µM
MDA-MB-468 [1]; [19]
  CC50: > 100 µM
T47D [2]
  GI50: 3.59 µM
  TGI: 22.5 µM
T47D [2]; [19]
  CC50: > 100 µM
BT-549 [3]
  GI50: 3.22 µM
  TGI: > 100 µM
BT-549 [3]; [19]
  CC50: > 100 µM
Hs-578T [4]
  GI50: 1150 nM
  TGI: 6.09 µM
Hs-578T [4]; [19]
  CC50: > 100 µM
NCI/ADR-RES
  GI50: 11.8 µM
  TGI: > 100 µM
NCI/ADR-RES; [19]
  CC50: > 100 µM
MCF7 [5]
  GI50: 3.92 µM
  TGI: > 100 µM
MCF7 [5]; [19]
  CC50: > 100 µM
TK-10
  GI50: 4.63 µM
  TGI: > 100 µM
TK-10; [19]
  CC50: > 100 µM
OVCAR-5
  GI50: 1700 nM
  TGI: > 100 µM
OVCAR-5; [19]
  CC50: > 100 µM
IGROV-1 [6]
  GI50: 1790 nM
  TGI: 23.3 µM
IGROV-1 [6]; [19]
  CC50: > 100 µM
SK-MEL-5
  GI50: 17 µM
  TGI: > 100 µM
SK-MEL-5; [19]
  CC50: > 100 µM
SK-MEL-28
  GI50: 5.45 µM
  TGI: 98.3 µM
SK-MEL-28; [19]
  CC50: > 100 µM
Malme-3M [7]
  GI50: 2560 nM
  TGI: > 100 µM
Malme-3M [7]; [19]
  CC50: > 100 µM
LOX IMVI
  GI50: 6.48 µM
  TGI: > 100 µM
LOX IMVI; [19]
  CC50: > 100 µM
U-251
  GI50: 22.1 µM
  TGI: > 100 µM
U-251; [19]
  CC50: > 100 µM
SNB-75 [8]
  GI50: 2150 nM
  TGI: 68.2 µM
SNB-75 [8]; [19]
  CC50: > 100 µM
SF-295 [9]
  GI50: 1460 nM
  TGI: 20.4 µM
SF-295 [9]; [19]
  CC50: > 100 µM
SW-620
  GI50: 25 µM
  TGI: > 100 µM
SW-620; [19]
  CC50: > 100 µM
HCT-15
  GI50: 4.06 µM
  TGI: > 100 µM
HCT-15; [19]
  CC50: > 100 µM
NCI-H522
  GI50: 72.5 µM
  TGI: > 100 µM
NCI-H522; [19]
  CC50: > 100 µM
NCI-H322M
  GI50: 8.31 µM
  TGI: > 100 µM
NCI-H322M; [19]
  CC50: > 100 µM
NCI-H460
  GI50: 10.3 µM
  TGI: > 100 µM
NCI-H460; [19]
  CC50: > 100 µM
NCI-H226
  GI50: 10.1 µM
  TGI: > 100 µM
NCI-H226; [19]
  CC50: > 100 µM
NCI-H23
  GI50: 4.48 µM
  TGI: > 100 µM
NCI-H23; [19]
  CC50: > 100 µM
MOLT-4
  GI50: 28.9 µM
  TGI: > 100 µM
MOLT-4; [19]
  CC50: > 100 µM
RPMI-8226
  GI50: 14.1 µM
  TGI: 91.8 µM
RPMI-8226; [19]
  CC50: > 100 µM
HL-60(TB)
  GI50: 34.1 µM
  TGI: > 100 µM
HL-60(TB); [19]
  CC50: > 100 µM
K562
  GI50: > 100 µM
  TGI: > 100 µM
K562; [19]
  CC50: > 100 µM
T47D [10]
  inhibition of growth at 10 µM: 84.6%
MDA-MB-468 [11]
  inhibition of growth at 10 µM: 44.1%
BT-549 [12]
  inhibition of growth at 10 µM: 88.6%
Hs-578T [13]
  inhibition of growth at 10 µM: 50%
MCF7 [14]
  inhibition of growth at 10 µM: 55.2%
RXF 393
  inhibition of growth at 10 µM: 68.5%
CAKI-1
  inhibition of growth at 10 µM: 61.4%
IGROV-1 [15]
  inhibition of growth at 10 µM: 61.9%
Malme-3M [16]
  inhibition of growth at 10 µM: 74.3%
SNB-75 [17]
  inhibition of growth at 10 µM: 65.9%
SF-295 [18]
  inhibition of growth at 10 µM: 90.9%
HOP-92
  inhibition of growth at 10 µM: 81.7%
